Assay results from ChEMBL document CHEMBL4251593, “Nontoxic combretafuranone analogues with high in vitro antibacterial activity” (Eur J Med Chem, 2018).
≈ marks a conversion by molar mass, not a printed value.

Key:
[1] = system: Klebsiella pneumoniae; experiment: Antibacterial activity against Klebsiella pneumoniae HK14368/08 clinical isolate after 24 hrs by microdilution assay; assay type: functional; conditions: HK14368/08, 24 h
[2] = system: MCF7; experiment: Cytotoxicity against human MCF7 cells assessed as reduction in cell viability after 48 hrs by ATPlite-based luminescent assay; conditions: MCF7, 48 h
[3] = system: TERT-RPE1; experiment: Induction of apoptosis in human RPE1 cells assessed as caspase 3/7 activity after 24 hrs by caspase-glo luminescent assay; assay type: cell-based; conditions: RPE-1, 24 h
Summary of the method: (§1)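 Cells were seeded at 500 per well in their growth media and exposed to 12 concentrations from 40 µM to 1 nM, delivered from DMSO, in triplicate. After 24 h, caspase-3/7 activity was read by Caspase-Glo luminescence. Data were normalized and ED50 was fitted by variable-slope nonlinear regression.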

[4] = system: HL-60; experiment: Induction of apoptosis in human HL60 cells assessed as caspase 3/7 activity after 24 hrs by caspase-glo luminescent assay; assay type: cell-based; conditions: HL-60, 24 h; summary of the method: as §1
[5] = system: Staphylococcus aureus; experiment: Antibacterial activity against Staphylococcus aureus ATCC 6538 after 48 hrs by microdilution assay; assay type: functional; conditions: ATCC 6538, 48 h
[6] = system: Pseudomonas aeruginosa; experiment: Antibacterial activity against Pseudomonas aeruginosa ATCC 9027 after 48 hrs by microdilution assay; assay type: functional; conditions: ATCC 9027, 48 h
Summary of the method: (§2)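 Broth microdilution in Mueller-Hinton medium buffered to pH 7.4 (±0.2), with DMSO as diluent at no more than 2% final. Compounds were tested as 2-fold serial dilutions from 2000 to 0.488 µmol/l. The inoculum was 0.5 McFarland (1.5×10^8 cfu/ml). Plates were held at 37 °C and read visually at 24 and 48 h. MIC was taken as 95% growth inhibition versus control, determined twice in duplicate.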

[7] = system: Enterococcus sp.; experiment: Antibacterial activity against Enterococcus sp. HK14365/08 clinical isolate after 24 hrs by microdilution assay; assay type: functional; conditions: HK14365/08, 24 h
[8] = system: Staphylococcus aureus; experiment: Antibacterial activity against methicillin-resistant Staphylococcus aureus HK5996/08 clinical isolate after 48 hrs by microdilution assay; assay type: functional; conditions: HK5996/08, 48 h
[9] = system: PC-3; experiment: Cytotoxicity against human PC3 cells assessed as reduction in cell viability after 48 hrs by ATPlite-based luminescent assay; conditions: PC-3, 48 h
Summary of the method: (§3)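 Cells were grown […] with 10% FBS, glutamax, NEAA and pen/strep at 37 °C, 5% CO2. Media were DMEM for RPE-1, HepG2 and BJ (BJ plus 10 ng/ml bFGF), F-12K for PC3, and IMDM for K562/HL-60. Cells were seeded at 500 per well and dosed from DMSO at 12 concentrations, 40 µM to 1 nM, in triplicate. After 48 h, intracellular ATP was read by luminescence. ED50 was obtained by variable-slope nonlinear regression.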

[10] = system: Escherichia coli; experiment: Antibacterial activity against Escherichia coli ATCC 8739 after 24 hrs by microdilution assay; assay type: functional; conditions: ATCC 8739, 24 h; summary of the method: as §2
[11] = system: Enterococcus sp.; experiment: Antibacterial activity against Enterococcus sp. HK14365/08 clinical isolate after 48 hrs by microdilution assay; assay type: functional; conditions: HK14365/08, 48 h
[12] = system: HepG2; experiment: Induction of apoptosis in human HepG2 cells assessed as caspase 3/7 activity after 24 hrs by caspase-glo luminescent assay; assay type: cell-based; conditions: HepG2, 24 h; summary of the method: as §1
[13] = system: Staphylococcus aureus; experiment: Antibacterial activity against Staphylococcus aureus ATCC 6538 after 24 hrs by microdilution assay; assay type: functional; conditions: ATCC 6538, 24 h
[14] = system: HepG2; experiment: Cytotoxicity against human HepG2 cells assessed as reduction in cell viability after 48 hrs by ATPlite-based luminescent assay; conditions: HepG2, 48 h; summary of the method: as §3
[15] = system: Klebsiella pneumoniae; experiment: Antibacterial activity against Klebsiella pneumoniae HK11750/08 clinical isolate after 48 hrs by microdilution assay; assay type: functional; conditions: HK11750/08, 48 h
[16] = system: Klebsiella pneumoniae; experiment: Antibacterial activity against Klebsiella pneumoniae HK14368/08 clinical isolate after 48 hrs by microdilution assay; assay type: functional; conditions: HK14368/08, 48 h
[17] = system: K562; experiment: Cytotoxicity against human K562 cells assessed as reduction in cell viability after 48 hrs by ATPlite-based luminescent assay; conditions: K562, 48 h; summary of the method: as §3
[18] = system: K562; experiment: Induction of apoptosis in human K562 cells assessed as caspase 3/7 activity after 24 hrs by caspase-glo luminescent assay; assay type: cell-based; conditions: K562, 24 h; summary of the method: as §1
[19] = system: HL-60; experiment: Cytotoxicity against human HL60 cells assessed as reduction in cell viability after 48 hrs by ATPlite-based luminescent assay; conditions: HL-60, 48 h; summary of the method: as §3
[20] = system: Klebsiella pneumoniae; experiment: Antibacterial activity against Klebsiella pneumoniae HK11750/08 clinical isolate after 24 hrs by microdilution assay; assay type: functional; conditions: HK11750/08, 24 h
[21] = system: Pseudomonas aeruginosa; experiment: Antibacterial activity against Pseudomonas aeruginosa ATCC 9027 after 24 hrs by microdilution assay; assay type: functional; conditions: ATCC 9027, 24 h; summary of the method: as §2
[22] = system: BJ; experiment: Cytotoxicity against human BJ cells assessed as reduction in cell viability after 48 hrs by ATPlite-based luminescent assay; summary of the method: as §3
[23] = system: Staphylococcus epidermidis; experiment: Antibacterial activity against Staphylococcus epidermidis HK6966/08 clinical isolate after 48 hrs by microdilution assay; assay type: functional; conditions: HK6966/08, 48 h
[24] = system: Escherichia coli; experiment: Antibacterial activity against Escherichia coli ATCC 8739 after 48 hrs by microdilution assay; assay type: functional; conditions: ATCC 8739, 48 h; summary of the method: as §2
[25] = system: PC-3; experiment: Induction of apoptosis in human PC3 cells assessed as caspase 3/7 activity after 24 hrs by caspase-glo luminescent assay; assay type: cell-based; conditions: PC-3, 24 h; summary of the method: as §1
[26] = system: TERT-RPE1; experiment: Cytotoxicity against human RPE1 cells assessed as reduction in cell viability after 48 hrs by ATPlite-based luminescent assay; conditions: RPE-1, 48 h; summary of the method: as §3
[27] = system: Staphylococcus epidermidis; experiment: Antibacterial activity against Staphylococcus epidermidis HK6966/08 clinical isolate after 24 hrs by microdilution assay; assay type: functional; conditions: HK6966/08, 24 h
[28] = system: Staphylococcus aureus; experiment: Antibacterial activity against methicillin-resistant Staphylococcus aureus HK5996/08 clinical isolate after 24 hrs by microdilution assay; assay type: functional; conditions: HK5996/08, 24 h

| SMILES | MIC95 [1] [µM] | IC50 [2] [µM] | IC50 [3] [µM] | IC50 [4] [µM] | MIC95 [5] [µM] | MIC95 [6] [µM] | MIC95 [7] [µM] | MIC95 [8] [µM] | IC50 [9] [µM] | MIC95 [10] [µM] | MIC95 [11] [µM] | IC50 [12] [µM] | MIC95 [13] [µM] | IC50 [14] [µM] | MIC95 [15] [µM] | MIC95 [16] [µM] | IC50 [17] [µM] | IC50 [18] [µM] | IC50 [19] [µM] | MIC95 [20] [µM] | also measured |
| --- | --- | --- | --- | --- | --- | --- | --- | --- | --- | --- | --- | --- | --- | --- | --- | --- | --- | --- | --- | --- | --- |
| Cc1ccc(C2=C(c3ccc(Br)cc3)C(=O)OC2)cc1 | > 1000 | 14.8 | 8.16 | 2.77 | 15.6 (≈ 5.14 µg/mL) | > 1000 | > 1000 | 62.5 (≈ 20.6 µg/mL) | > 40 | > 1000 | > 1000 | > 40 | 7.81 (≈ 2.57 µg/mL) | > 40 | > 1000 | > 1000 | 0.3 | 0.29 | 0.65 | > 1000 | MIC95 [21]: > 1000 µM; IC50 [22]: > 40 µM; MIC95 [23]: 31.2 µM (≈ 10.3 µg/mL); MIC95 [24]: > 1000 µM; IC50 [25]: > 40 µM; IC50 [26]: 0.97 µM; MIC95 [27]: 15.6 µM (≈ 5.14 µg/mL); MIC95 [28]: 62.5 µM (≈ 20.6 µg/mL) |
| COc1ccc(C2=C(c3ccc(OC)c(OC)c3)C(CO)OC2=O)cc1 (stereo not drawn) | > 125 | > 40 | > 40 | > 40 | 125 (≈ 44.5 µg/mL) | > 125 | > 125 | 125 (≈ 44.5 µg/mL) | > 40 | > 125 | > 125 | > 40 | 125 (≈ 44.5 µg/mL) | > 40 | > 125 | > 125 | > 40 | > 40 | > 40 | > 125 | MIC95 [21]: > 125 µM; IC50 [22]: > 40 µM; MIC95 [23]: 62.5 µM (≈ 22.3 µg/mL); MIC95 [24]: > 125 µM; IC50 [25]: > 40 µM; IC50 [26]: > 40 µM; MIC95 [27]: 62.5 µM (≈ 22.3 µg/mL); MIC95 [28]: 125 µM (≈ 44.5 µg/mL) |
| Cc1ccc(C2=C(c3cccc(C(F)(F)F)c3)C(=O)OC2)cc1 | > 500 | 19.1 | > 40 | 2.66 | 31.2 (≈ 9.95 µg/mL) | > 500 | > 500 | 31.2 (≈ 9.95 µg/mL) | > 40 | > 500 | > 500 | > 40 | 31.2 (≈ 9.95 µg/mL) | > 40 | > 500 | > 500 | 0.29 | 0.31 | 0.66 | > 500 | MIC95 [21]: > 500 µM; IC50 [22]: > 40 µM; MIC95 [23]: 15.6 µM (≈ 4.97 µg/mL); MIC95 [24]: > 500 µM; IC50 [25]: > 40 µM; IC50 [26]: 1.33 µM; MIC95 [27]: 15.6 µM (≈ 4.97 µg/mL); MIC95 [28]: 31.2 µM (≈ 9.95 µg/mL) |
| Cc1ccc(C2=C(c3ccc(F)cc3)C(=O)OC2)cc1 | > 500 | > 40 | > 40 | 7.53 | 125 (≈ 33.5 µg/mL) | > 500 | > 500 | > 500 | > 40 | > 500 | > 500 | > 40 | 125 (≈ 33.5 µg/mL) | > 40 | > 500 | > 500 | 4 | 3.23 | 9.34 | > 500 | MIC95 [21]: > 500 µM; IC50 [22]: > 40 µM; MIC95 [23]: 125 µM (≈ 33.5 µg/mL); MIC95 [24]: > 500 µM; IC50 [25]: > 40 µM; IC50 [26]: > 40 µM; MIC95 [27]: 125 µM (≈ 33.5 µg/mL); MIC95 [28]: > 500 µM |
| O=C1OCC(c2ccc(C(F)(F)F)cc2)=C1c1c[nH]c2ccccc12 | > 125 | > 40 | 1.54 | 2.94 | > 125 | > 125 | > 125 | > 125 | > 40 | > 125 | > 125 | > 40 | > 125 | > 40 | > 125 | > 125 | 0.26 | > 40 | 0.67 | > 125 | MIC95 [21]: > 125 µM; IC50 [22]: > 40 µM; MIC95 [23]: > 125 µM; MIC95 [24]: > 125 µM; IC50 [25]: > 40 µM; IC50 [26]: 0.87 µM; MIC95 [27]: > 125 µM; MIC95 [28]: > 125 µM |
| COc1ccc(C2=C(c3c(Cl)cccc3Cl)C(=O)OC2)cc1 | > 500 | > 40 | > 40 | 12.5 | 125 (≈ 41.9 µg/mL) | > 500 | > 500 | > 500 | > 40 | > 500 | > 500 | > 40 | 62.5 (≈ 20.9 µg/mL) | > 40 | > 500 | > 500 | 14.4 | 16.2 | 15.1 | > 500 | MIC95 [21]: > 500 µM; IC50 [22]: > 40 µM; MIC95 [23]: 250 µM (≈ 83.8 µg/mL); MIC95 [24]: > 500 µM; IC50 [25]: > 40 µM; IC50 [26]: > 40 µM; MIC95 [27]: 125 µM (≈ 41.9 µg/mL); MIC95 [28]: > 500 µM |
